Compounds with a hit are over-represented: about 3.5% of the library has one in this group of screens.
MrgX1 antagonist – antagonists of human MrgX1 receptor, primary screen, HEK293 cells, Fluo-4 calcium flux; BAM8-22 antagonism; active compounds read low; hit rate 1.3% among 310,000; B-score at 10 µM; Mas-related G-protein coupled receptor member X1 (Homo sapiens), Q96LB2;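 active = calcium-response B-score plate-corrected more than 3 library SD below zero, starting fluorescence within 5 deviations, no agonist response on first addition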;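 note: peak minus trough fluorescence over baseline after final BAM8-22 challenge near maximal dose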
Target sequence (Q96LB2 whole entry, looked up): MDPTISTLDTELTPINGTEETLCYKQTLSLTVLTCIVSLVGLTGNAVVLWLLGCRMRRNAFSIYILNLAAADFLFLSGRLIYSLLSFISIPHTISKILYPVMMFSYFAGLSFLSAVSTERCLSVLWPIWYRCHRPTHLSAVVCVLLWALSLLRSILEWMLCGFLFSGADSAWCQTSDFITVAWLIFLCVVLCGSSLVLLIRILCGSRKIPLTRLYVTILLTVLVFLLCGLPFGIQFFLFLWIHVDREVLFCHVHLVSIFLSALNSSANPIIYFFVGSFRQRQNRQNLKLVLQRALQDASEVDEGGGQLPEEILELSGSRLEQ
RGS4 inh – RGS4 inhibitors, primary screen, cell-based, HEK293 M3R inducible RGS4, calcium flux; Fluo-4 calcium flux; active compounds read high; triggered by carbachol at its EC20; B-score at 10 µM; hit rate 0.45% among 310,000; Regulator of G-protein signaling 4 (Homo sapiens), P49798;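 active = B-score, a plate-corrected calcium signal, over three deviations above library mean, with baseline fluorescence within five deviations of library mean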;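 note: RGS4 expression induced by doxycycline in cells with stable M3 receptor; B-score is computed from the integrated fluorescence ratio over baseline after carbachol; higher B-score means a larger calcium signal and so more RGS4 inhibition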
Target sequence (P49798 whole entry, looked up): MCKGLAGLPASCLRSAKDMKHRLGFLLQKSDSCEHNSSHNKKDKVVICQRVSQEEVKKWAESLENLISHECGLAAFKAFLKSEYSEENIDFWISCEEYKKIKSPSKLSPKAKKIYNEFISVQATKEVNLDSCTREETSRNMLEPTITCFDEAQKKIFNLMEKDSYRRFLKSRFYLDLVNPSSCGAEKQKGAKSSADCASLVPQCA
MrgX1 PAM – positive allosteric modulators of MrgX1, primary screen, HEK293 cells, Fluo-4 calcium flux; Mas-related G-protein coupled receptor member X1 (Homo sapiens), Q96LB2; FDSS; active compounds read high; B-score at 10 µM; hit rate 0.63% among 310,000; AID 588675, 2011;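 active = plate-corrected calcium response at least 3 library SD above typical, normal starting fluorescence, not activating the receptor alone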;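 note: compound read alongside a low EC10 to EC30 dose of BAM8-22 agonist; peak minus trough fluorescence over baseline measured at the second addition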
RGS4 pot – RGS4 potentiators or activators, primary screen, cell-based, HEK293 M3R inducible RGS4, calcium flux; carbachol calcium flux Fluo4; active compounds read low; hit rate 0.92% among 310,000; B-score at 10 µM; AID 463111, 2010;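 active = B-score of the integrated calcium signal more than 4 SD below the library mean, with starting fluorescence not abnormally high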;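 note: negative B-score means reduced calcium response which marks RGS4 activation or potentiation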
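System: HEK293 FlpIn-TREx cells, stable M3R, doxycycline-inducible RGS4. Timing: overnight RGS4 induction, 30 min dye load 37 °C, 20 min compound RT. Also added: carbachol, ECmax concentration. Measured by: Fluo4 fluorescence kinetic imaging of calcium. Evaluation: integrated calcium ratio converted to B score.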
MrgX1 ag – agonists of human MrgX1 receptor, primary screen, HEK293 cells, Fluo-4 calcium flux; Mas-related G-protein coupled receptor member X1 (Homo sapiens), Q96LB2; Fluo-4 calcium fluorescence, agonist mode; active compounds read high; B-score at 10 µM; hit rate 0.44% among 310,000; AID 588627, 2011;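 active = calcium response B-score plate-corrected fluorescence ratio at least 3 library SD, with starting fluorescence B-score inside 5 SD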
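System: HEK293 cells stably expressing human MrgX1 receptor; Dosing: test compound in the initial addition of three; Schedule: overnight plating, then 30 min 37 °C plus 30 min room-temperature dye loading; Detection: kinetic calcium dye fluorescence, Fluo-4 NW; Controls: per-plate positive and negative controls for Z′ factor.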
RGS4 act valid – reduced carbachol calcium response, RGS4-induced M3R cells, confirmation, RGS4 activator project, cell-based, HEK293 M3R/RGS4 inducible, calcium flux, duplicate. inhibition, % at 10 µM. hit rate 89% among 1,100. carbachol calcium flux Fluo4. shares compounds with RGS4 pot. AID 602282, 2012;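 active = inhibition above 3 SD of the buffer control wells, cut at about 41% in these data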;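 note: signal is the integrated peak-minus-minimum Fluo4 fluorescence over baseline ratio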
RGS4 act ctr – counter-screen for RGS4 activators: effect in non-induced cells; shares compounds with RGS4 pot; HEK293 M3R non-induced RGS4, Fluo4 calcium flux; after carbachol challenge at its EC90; inhibition, % at 10 µM; hit rate 82% among 1,100; AID 602283;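 active = inhibition exceeding 3 SD of buffer-only control wells, cut at about 26% in these data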;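 note: percent drop in integrated peak-minus-baseline over baseline Fluo4 ratio after carbachol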
Starred values were filed as active, the others as inactive; i = inactive; . = not tested or not shown.

SMILES	MrgX1 antagonist	RGS4 inh	MrgX1 PAM	RGS4 pot	MrgX1 ag	RGS4 act valid	RGS4 act ctr
O=C(COC(=O)CCc1nc2ccccc2c(=O)[nH]1)Nc1ccc2c(c1)OCO2	i	i	i	i	i	.	.
CC1Cc2ccccc2N1S(=O)(=O)c1cccc(C(=O)NCCCO)c1 (stereo not given)	i	i	i	i	i	.	.
Cn1ccnc1C1CCCCN1Cc1nc(Cc2cccc(C(F)(F)F)c2)no1 (stereo not given)	i	i	i	-10*	i	78*	40*
CCOc1ccc(-c2cc(C(=O)N3CCN(c4ccccn4)CC3)c3ccccc3n2)cc1	i	i	i	i	i	.	.
O=C(Nc1ccc2cn[nH]c2c1)c1c(Cl)cccc1Cl	i	i	i	i	i	.	.
COc1ccc(CCC(C)NC2C3CC4CC(C3)CC2C4)cc1 (stereo not given)	.	i	.	-8.8*	.	92*	87*
Cc1ccc(/C=N/n2nnnc2N)cc1[N+](=O)[O-]	i	i	i	i	i	.	.
CCCCCCCOC(=O)c1ccc(OC(=O)c2cccnc2)cc1	i	i	i	-8.4*	i	90*	59*
COC(=O)c1oc2ccc(Cl)cc2c1-n1cccc1	i	i	i	i	i	.	.
COc1ccc2c(C)cc(N3CCCCCC3)nc2c1	i	i	i	-11*	i	92*	75*
CC1(CCc2ccccc2)NC(=O)N(CC(=O)N2CCCCCC2)C1=O (stereo not given)	i	i	i	i	i	.	.
CCCc1cc(C(=O)Nc2cccc3ccccc23)n(C)n1	i	i	i	i	i	.	.
CCOc1ccc(S(=O)(=O)NC(=O)c2ccccc2)cc1	i	i	i	i	i	.	.
COc1cc(C)c(C(C)C)cc1S(=O)(=O)N1CCOCC1	i	i	i	-8.8*	i	0	0
c1ccc(-c2cn(-c3ccccc3)c3ncnc(N4CCCCC4)c23)cc1	i	i	i	i	i	.	.
O=C(Nc1ccc(OCC(=O)N2CCOCC2)cc1)c1cccc(Cl)c1	i	i	i	i	i	.	.
CSc1cccc(NS(=O)(=O)c2cc(Br)cnc2N)c1	i	i	i	-7.7*	i	92*	98*
C/C=C1\COC(C(=O)NCc2ccccc2)(C(F)(F)F)C=C1C=C(C)C (stereo not given)	i	i	i	-7.8*	i	92*	93*
COc1cc(/C=C2\SC(=Nc3ccccc3)N(Cc3ccco3)C2=O)ccc1OC(C)C(=O)O (stereo not given)	i	i	i	i	i	.	.
COc1ccc(C(=O)N/C(=C\c2ccccc2)C(=O)Nc2ccccc2C(=O)O)cc1	i	i	i	i	i	.	.
Cc1ccc(NC(=O)CN(CCc2ccccc2)S(C)(=O)=O)cc1	i	i	i	i	i	.	.
COc1cccc(NC(=O)CN(C)C(=O)c2cc(S(=O)(=O)NCc3ccccc3)ccc2C)c1	i	i	i	i	i	.	.
Cc1nccn1CCc1n[nH]c(=S)n1Cc1ccccc1	i	i	i	-9.5*	i	86*	68*
CC(C)c1ccc(-c2cc(C(=O)N3CCOCC3)c3cc(Br)ccc3n2)cc1	i	i	i	-8.4*	i	80*	38*
CN(C)c1ccc(/C=N/n2c(-c3ccccc3Br)n[nH]c2=S)cc1	i	i	i	-12*	i	94*	94*
SMILES	MrgX1 antagonist	RGS4 inh	MrgX1 PAM	RGS4 pot	MrgX1 ag	RGS4 act valid	RGS4 act ctr
CCOCCN1CCN(c2c(CC)c(C)nc3cc(-c4cc(OC)cc(OC)c4)nn23)CC1	i	i	i	-7.7*	i	58*	31*
CCNc1nc(NC(C)(C)C)nc(N2CCCC2)n1	i	i	i	-9*	i	82*	47*
O=C1Nc2ccccc2/C1=C\C(=O)c1ccccc1	i	i	i	i	i	.	.
CCCCn1c2ccc(F)cc2c2nnc(SCCN3CCCCC3)nc21	.	i	.	-7.8*	.	84*	35*
Cc1cc([N+](=O)[O-])ccc1NC(=O)CSc1nncn1-c1cccnc1	i	i	i	i	i	.	.
Cc1noc(NS(=O)(=O)c2ccc(N/C=C/C(=O)c3ccc4c(c3)OCO4)cc2)c1C	i	i	i	i	i	.	.
CN(C(=O)c1ccccc1OCc1ccc(Cl)cc1)c1ccccc1	i	i	i	-9.2*	i	92*	93*
c1ccc(COc2ccc(CNCc3cccnc3)cc2)cc1	i	i	i	-13*	i	84*	42*
COc1[nH]c(/N=C/c2ccccc2)c(C#N)c1C#N	i	i	i	-8.4*	i	0	0
COc1ccc(OC)c(NC(=O)CCN2CC(C)OC(C)C2)c1 (stereo not given)	i	i	i	i	i	.	.
CCOc1nc(Nc2ccc(OC)cc2)nc(OCC)n1	i	i	i	i	i	.	.
CCC(c1n[nH]c(=S)n1-c1ccccc1)N(C)C (stereo not given)	i	i	i	i	i	.	.
O=C(CN1C2=NCCN2c2ccccc21)c1ccc(Br)s1	i	i	i	i	i	.	.
CCC1Oc2ccccc2C(=O)N(CC(=O)c2ccc3c(c2)OCCO3)C1=O (stereo not given)	i	i	i	-8.1*	i	72*	84*
N=C1c2ccccc2CN1c1ccc(S(=O)(=O)N2CCCCC2)cc1	i	i	i	-8.8*	i	75*	36*
c1ccc(Cn2c(CN3CCCC3)nc3ccccc32)cc1	i	i	i	-8.5*	i	0	84*
O=C1CC(N2CCN(C/C=C/c3ccccc3)CC2)C(=O)N1Cc1cccs1 (stereo not given)	i	i	i	-7.9*	i	94*	26*

High-throughput results: PubChem, Johns Hopkins Ion Channel Center
